The text below walks through data of ChEMBL document CHEMBL2176997, “Salicylanilide inhibitors of Toxoplasma gondii” (J Med Chem, 2012).

A word on the MIC50: it is an inhibitory concentration at the 50% level, which refers to growth in some studies and to a panel of isolates in others. What is called MIC90 is the lowest concentration that inhibits either 90% of growth or 90% of the strains tested, depending on the study. As usually defined, the IC50 is the midpoint of a concentration-inhibition curve. Broadly, the IC90 is the concentration needed for an effect of 90%. High values mean weaker potency, low ones greater potency.

Values after ≈ are worked out from the molar mass of the structure shown. Active and inactive are the calls of the source. No cut-off for these calls is given here.

In series [1] the test system is Toxoplasma gondii. Nature of the series: Antiapicomplexan activity against Toxoplasma gondii RH tachyzoites infected in HFF cells assessed as [3H]-uracil incorporation after 24 hrs by scintillation luminescence counter. It is filed as functional. A digest of the protocol:
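Confluent HFF monolayers in IMDM-C (10% FBS) infected with 3,500 needle-released tachyzoites per well. Compounds from 10 mM DMSO stocks, diluted in medium (final DMSO ≤0.1%), were added 1 h after infection, with 0.1% DMSO as vehicle control. [3H]-uracil (25 µL of 0.1 mCi/mL) was added 24 h before harvest onto glass-fibre filters and counted by scintillation. Cultures were kept at 33°C or 37°C, 5% CO2.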

In series [2] the test system is Plasmodium falciparum. Nature of the series: Antiapicomplexan activity against chloroquine-resistant Plasmodium falciparum TM91-C235 assessed as growth inhibition after 72 hrs by MSF assay. It is filed as functional, organism-based. The note with it: TM91-C235, 72 h. Summed up: (§1)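 P. falciparum D6 or TM91-C235, late-ring/early-trophozoite stage, cultured at 0.3% parasitemia and 2% hematocrit on predosed plates. Twelve two-fold dilutions spanned 0.5–10000 ng/ml final, in quadruplicate, with chloroquine control. Incubation 72 h at 37°C under 5% CO2/5% O2/90% N2. Lysis buffer with SYBR Green I (10x final) was added, then 24 h dark at room temperature. IC50 from fluorescence by sigmoidal variable-slope regression.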

Series [3] relates to Toxoplasma gondii. The series is described as follows: Parasitostatic activity against Toxoplasma gondii RH tachyzoites expressing yellow fluorescent protein infected in HFF cells at 1 uM administered for 10 days followed by compound wash out measured on day 17. It is filed as functional, organism-based. A digest of the protocol: (§2)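 RH-YFP tachyzoites grown in HFF cells were exposed to 1 µM compound under set schedules: 4 days of treatment then removal, or 10 days of treatment then removal. Parasite burden was followed over time as YFP fluorescence (excitation 514 nm, emission 540 nm, bottom read) and compared with untreated infected controls.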

The test system of series [4] is Plasmodium falciparum. Nature of the series: Selectivity ratio of IC50 for chloroquine-resistant Plasmodium falciparum TM91-C235 to IC50 for chloroquine-sensitive Plasmodium falciparum D6. The series is classed as functional.
Series [5] deals with Toxoplasma gondii. The series is described as follows: Antiapicomplexan activity against Toxoplasma gondii THdhxgTRP tachyzoites harboring insertional mutation assessed as growth inhibition after 6 weeks. The series is classed as functional, organism-based.
The test system of series [6] is Toxoplasma gondii. The series is described as follows: Antiapicomplexan activity against Toxoplasma gondii RH tachyzoites expressing yellow fluorescent protein infected in HFF cells after 72 hrs by fluorescence assay. It is filed as functional, organism-based. Summed up:
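Confluent HFF monolayers in IMDM-C (10% FBS) infected with 3,500 RH-YFP tachyzoites per well. Compounds were added 1 h later from 10 mM DMSO stocks, final DMSO ≤0.1%. Pyrimethamine/sulfadiazine and 0.1% DMSO served as controls. After 72 h YFP fluorescence was read (ex 514, em 540 nm, bottom optics), giving MIC50/MIC90 ranges. Plates held at 33°C or 37°C, 5% CO2.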

Series [7] relates to Toxoplasma gondii. Nature of the series: Parasitostatic activity against Toxoplasma gondii RH tachyzoites expressing yellow fluorescent protein infected in HFF cells at 1 uM administered for 4 days followed by compound wash out measured on day 11 relative to untreated control. It is filed as functional, organism-based. A digest of the protocol:
as §2

The next series concerns HFF. The series is described as follows: Cytotoxicity against HFF cells assessed as survival by WST1 assay. It is filed as cell-based. To be noted: human. A digest of the protocol:
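Confluent HFF cells were treated with compounds at the concentrations used in the challenge assays. On the final day WST-1 reagent was added, followed by 1 h incubation in the dark at 37°C and absorbance reading at 420 nm.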

The test system of series [8] is Toxoplasma gondii. Nature of the series: Antiapicomplexan activity against Toxoplasma gondii RH tachyzoites expressing yellow fluorescent protein infected in HFF cells assessed as parasite growth inhibition at 1 uM administered for 25 days followed by compound wash out. It is filed as functional, organism-based.
The subject of series [9] is Plasmodium falciparum. The series is described as follows: Antiapicomplexan activity against chloroquine-sensitive Plasmodium falciparum D6 assessed as growth inhibition after 72 hrs by MSF assay. To be noted: D6, 72 h. The series is classed as functional, organism-based. A digest of the protocol: as §1

With `CC(C)(C)c1cccc(NC(=O)c2cc(Cl)ccc2O)c1`, the MIC50 in the series with Toxoplasma gondii [1] worked out at 0.008 µM (≈ 2.43 ng/mL). Also, the MIC90 in the series with Toxoplasma gondii [1] was found to be 0.016 µM (≈ 4.86 ng/mL). The concentration for half-maximal inhibition (IC50) was over 6500 nM in the series on Plasmodium falciparum [2], 8 nM in the series on Toxoplasma gondii [6] and 3100 nM with Plasmodium falciparum [9]. In addition, the outcome in the series with Toxoplasma gondii [3] and with Toxoplasma gondii [7] was inactive. For the same molecule, the “Ratio IC50” value with Plasmodium falciparum [4] came to 2. Also, the “growth inhibition (GI)” value in the series on Toxoplasma gondii [5] and with Toxoplasma gondii [8] was “Active” in each case. Further, in the series with Toxoplasma gondii [6], the 90% effect level (IC90) was put at 16 nM. The Activity in the series on HFF is over 1000 nM.
